Only some compounds are listed: those with a hit (about 3.8% of all), similar ones and a draw of the others.
GPR7 antagonist: human neuropeptides B/W receptor 1 antagonism. 290,000 compounds, 1.1% hits. P48145. inhibition, % at 4.4 µM. AID 1861. GPR7-expressing cells, fluorescence antagonist assay; in the data active = inhibition above about 16%, passing the limit was not always enough;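 also: cells stimulated with the agonist NPW; 0% = agonist with vehicle and 100% = vehicle without agonist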
Target sequence (P48145 whole entry, looked up): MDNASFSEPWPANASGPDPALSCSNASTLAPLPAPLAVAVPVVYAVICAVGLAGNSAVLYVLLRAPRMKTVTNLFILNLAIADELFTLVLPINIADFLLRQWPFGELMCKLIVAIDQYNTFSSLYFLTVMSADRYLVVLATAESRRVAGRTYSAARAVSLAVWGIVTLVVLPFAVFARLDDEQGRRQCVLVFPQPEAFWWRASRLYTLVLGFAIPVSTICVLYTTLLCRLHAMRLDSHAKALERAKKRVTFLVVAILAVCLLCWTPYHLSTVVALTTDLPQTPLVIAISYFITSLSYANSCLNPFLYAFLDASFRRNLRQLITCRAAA
OX1R antag-1: blocks the human orexin 1 receptor. CHO/OX1R cells, Fluo-8 calcium fluorescence, orexin A. inhibition, % at 5 µM. 330,000 compounds, 0.43% hits;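 active = inhibition above its plate's threshold, mean inhibition of all tested compounds on the plate plus 3 SD, cut at about 37% in these data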;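 also: 0% = orexin A challenge wells and 100% = SB-334867-A antagonist wells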
CHO parental Ca: signal in parental CHO cells, OX1R antagonist counter-screen. 330,000 compounds, 0.63% hits. parental CHO-K1, ATP-induced calcium, Fluo-8 fluorescence. inhibition, % at 5.6 µM;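 active = inhibition above that plate's mean sample inhibition plus 3 SD, cut at about 26% in these data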;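 also: 0% = ATP-challenged DMSO wells and 100% = DMSO wells without ATP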
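Test system: untransfected parental CHO cell line; also added: ATP stimulus; dosing: 5.6 µM, single dose; signal: calcium-sensitive Fluo-8 fluorescence; measure: percent inhibition of ATP-evoked calcium rise, normalized to controls; benchmarks: low control ATP plus DMSO, high control DMSO only; replication: one well per compound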
MPTP block: permeability transition pore inhibition. isolated mouse mitochondria, Ca2+ swelling absorbance, 30 min. inhibition, % at 10 µM. 360,000 compounds, 1.4% hits. AID 602449;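 active = inhibition of 50% or more, scaled per plate between neutral and stimulator controls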;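 also: 0% = DMSO wells given calcium and 100% = 1 mM EGTA wells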
OX1R antag-2: blocks the human orexin 1 receptor | OX1R-expressing cells, FRET antagonist read-out | O43613 | AID 485270 | 330,000 compounds, 1.8% hits | inhibition, % at 6.6 µM; in the data active = inhibition mostly above about 38%, no sharp cut-off; inactive = mostly below about 40%;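 also: 0% = agonist challenge alone and 100% = reference antagonist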
OX1R Fluo8 conf: OX1R (human) antagonism, confirmed | AID 492963 | shares compounds with OX1R antag-1 | 1,100 compounds, 38% hits | inhibition, % at 5 µM | CHO/OX1R cells, orexin A calcium Fluo-8 fluorescence; in the data active = inhibition above about 29%;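 also: 0% = agonist challenge alone and 100% = reference antagonist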
CHO Ca counter: signal in parental CHO cells, OX1R antagonist counter-screen. inhibition, % at 5.6 µM. parental CHO-K1, ATP-induced calcium, Fluo-8 fluorescence. 1,100 compounds, 9.3% hits. AID 492965. shares compounds with OX1R antag-1;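 active = inhibition above a per-plate limit, the mean inhibition of that plate's test compounds plus 3 SD, cut at about 25% in these data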;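 also: 0% = ATP challenge with DMSO and 100% = DMSO without ATP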
The depositor's hits bear a star; nt = not tested or not shown.

SMILES	GPR7 antagonist	OX1R antag-1	CHO parental Ca	MPTP block	OX1R antag-2	OX1R Fluo8 conf	CHO Ca counter
CCCc1c(C(=O)Nc2ccc(OC)cc2)cnn1-c1ccccc1	-20.4	-22.1	-31.2	2.7	17.5	nt	nt
Cc1ccc(NC(=O)Cc2cccs2)cc1Cl	-4.8	nt	nt	9.3	nt	nt	nt
COc1ccc(CCNC(N)=S)cc1OC	-5.8	1.4	-4.3	0.3	22.6	nt	nt
N#C/C(=C\N1CCCCC1)S(=O)(=O)c1ccc(Cl)cc1	-8.3	-8.2	-8.0	1.5	2.0	nt	nt
S=C(NCc1ccccc1)Nc1ccncc1	-7.1	-6.4	9.5	3.4	12.7	nt	nt
CN(c1cccc(NC(=O)c2ccc(Cl)c(S(=O)(=O)N3CCOCC3)c2)c1)S(C)(=O)=O	-4.8	nt	nt	0.8	nt	nt	nt
O=C1NCC(c2ccccc2)C1C(=O)N/N=C\c1ccc(-c2ccc(Cl)c(Cl)c2)o1 (configuration not stated)	7.2	51.6*	7.7	-13.4	60.3	51.3*	2.9
CN1C(=O)C(Cl)(Cl)C(=O)c2ccccc21	-7.8	nt	nt	-1.4	nt	nt	nt
CC(C)NC(=O)C1(C)CSCC(=O)N1C1CCN(Cc2ccccc2)CC1 (configuration not stated)	nt	nt	nt	-0.1	nt	nt	nt
CCCCCNC(=O)C(c1ccc(-c2ccccc2)cc1)n1c(=O)c(-c2cc3ccccc3[nH]2)nc2ccccc21 (configuration not stated)	nt	nt	nt	0.5	nt	nt	nt
CCC(=O)NC(C)c1cc(Cl)c2ccccc2c1O (configuration not stated)	nt	25.1	-9.2	2.7	33.7	nt	nt
CCCc1nnc(NC(=O)CCC(=O)Nc2ccc(Br)cc2)s1	-7.1	-15.8	2.6	-0.9	2.6	nt	nt
CCN(CC)c1ccc2c(c1)oc(=O)c1c(Cl)cc(=O)oc12	-8.2	28.5	16.4	0.3	21.8	79.9*	56.0*
O=C(CCN1C(=O)c2ccccc2S1(=O)=O)Nc1cccc(F)c1	nt	-14.6	-16.4	-0.7	8.9	nt	nt
CCN1C/C(=C/c2ccc(N3CCOCC3)cc2)C(=O)/C(=C/c2ccc(N3CCOCC3)cc2)C1	-16.2	46.0	34.1	2.6	30.6	33.8*	33.7*
CCCC(=O)Nc1ccc2oc(-c3ccncc3)nc2c1	-8.2	-9.5	-2.5	0.4	15.2	nt	nt
COc1ccc(F)cc1CSc1nnnn1-c1ccc(O)cc1	10.3	-18.4	-3.4	2.3	10.0	nt	nt
COC(=O)c1ccc2[nH]c3cccc(/C(=C/c4ccccc4)c4ccccc4)c3c2c1	-18.4	-13.1	-9.2	2.5	17.0	nt	nt
COc1ccc(C(C(=O)NCC2CCCO2)N(C(=O)CNC(=O)c2cccs2)c2ccccc2C)cc1OC (configuration not stated)	-8.3	-13.9	1.9	-1.0	10.2	nt	nt
Cc1cc(C)cc(NC(=S)NCc2cccs2)c1	8.6	-14.4	-21.0	5.4	22.4	nt	nt
Sc1ccccc1N=Cc1cccs1	nt	nt	nt	-1.9	nt	nt	nt
NC(=O)c1ccsc1NC(=O)COC(=O)/C=C/c1ccccc1[N+](=O)[O-]	nt	56.5*	-3.3	-2.8	24.4	24.6	-8.1
CC(=O)c1ccc(N2CCN(C(=O)c3ccc(NC4=NC5CS(=O)(=O)CC5S4)cc3)CC2)cc1 (configuration not stated)	3.6	-2.0	-1.0	-1.9	7.1	nt	nt
Cc1cc(C(=O)N2CCN(Cc3ccccc3)CC2)ccc1[N+](=O)[O-]	21.7	-6.2	-4.8	-0.1	2.0	nt	nt
C=C(C)c1cccc(C(C)(C)NC(=O)N2CCC(C(N)=O)CC2)c1	-5.0	-18.1	0.2	1.2	18.6	nt	nt
SMILES	GPR7 antagonist	OX1R antag-1	CHO parental Ca	MPTP block	OX1R antag-2	OX1R Fluo8 conf	CHO Ca counter
COc1ccc(Nc2nc(-c3ccccc3)nc3ccccc23)cc1	-12.5	-20.5	1.6	0.8	18.9	nt	nt
O=C(CC1S/C(=N/N=C/c2c[nH]c3ccc(OCc4ccccc4)cc23)NC1=O)Nc1ccccc1 (configuration not stated)	-15.5	-10.4	6.6	2.1	-1.8	nt	nt
CCc1ccc(OC(C)c2nnc(SCC(=O)Nc3ncccc3C)n2C)cc1 (configuration not stated)	2.4	-15.8	-15.2	-0.2	3.1	nt	nt
c1ccc2sc(C3CCN(Cc4nnnn4Cc4ccc5c(c4)OCO5)CC3)nc2c1	-9.2	-13.2	-9.7	5.3	21.8	nt	nt
Cn1c(=O)[nH]c(NC2CCCCC2)c(N=O)c1=O	-12.1	6.0	1.2	-1.5	44.4	nt	nt
OC(CN1CCCCC1)Cn1c2ccccc2c2cc(Br)ccc21 (configuration not stated)	34.8	37.3	10.6	-0.4	13.5	14.4	-3.9
Cc1ccc(NC(=O)Cn2ccc([N+](=O)[O-])n2)cc1C	5.3	-22.1	-8.9	0.8	6.4	nt	nt
CCN1C(=O)C(=O)N(CC(=O)c2[nH]c(C)c(C(C)=O)c2C)C1=O	nt	-11.7	-5.3	0.1	13.1	nt	nt
COc1ccc2c3c(cccc13)C(=O)N(O)C2=O	-12.2	-9.3	-11.4	1.7	41.1	nt	nt
COc1ccccc1OP(=O)(O)Oc1ccccc1OC	7.1	2.4	-0.9	0.4	11.6	nt	nt
Cc1ccc(NC(=O)Cn2nc(C(=O)O)c3ccccc3c2=O)cc1S(=O)(=O)N1CCCCC1	nt	40.9*	4.0	-0.2	13.7	11.8	0.5
NC(=O)c1ccsc1NC(=O)CCS(=O)(=O)c1ccc(Cl)cc1	nt	nt	nt	0.7	nt	nt	nt
CCCNC(=O)C1(C)CCCN(C(=O)c2cccc(Cl)c2)C1 (configuration not stated)	nt	nt	nt	-0.2	nt	nt	nt
COc1ccc(NS(=O)(=O)c2cccc(NC(=O)COc3ccccc3[N+](=O)[O-])c2)cc1	nt	50.8*	1.7	1.5	19.2	18.2	8.9
Cc1cccc(NC(=S)NCc2ccccc2Cl)c1C	1.7	66.4*	-4.8	-0.2	36.2	-8.7	-10.7
Cc1[nH]c(=O)[nH]c(=O)c1S(=O)(=O)N1CCCC(C(=O)NCCc2ccc(Cl)cc2)C1 (configuration not stated)	-7.7	33.5	-0.2	-0.2	24.9	1.0	-7.4
Cc1cc(NC(=O)CN(C)CC(=O)Nc2ccc(Cl)c(C(F)(F)F)c2)no1	nt	40.2*	-10.5	0.5	12.0	2.7	0.1
COc1ccc(C2NC3=C(CCC3)C3(C#N)C4(N=C(N)C23C#N)OCCO4)cc1 (configuration not stated)	2.3	35.6	-7.6	-11.1	39.9	3.4	-1.4
Cc1ccc(NC(=O)COc2ccccc2)cc1S(=O)(=O)N1CCCCC1	nt	nt	nt	0.7	nt	nt	nt
CCOC(=O)C1CCN(C(=O)CSCc2nc(-c3ccc(OCC)cc3)oc2C)CC1	-7.7	29.4	16.8	-0.3	42.2	-2.2	16.5
COc1ccc(C(C)=O)c2c(O)cccc12	-13.8	31.9	-7.6	3.9	61.4	13.6	-3.6
